From ChEMBL document CHEMBL2390931, “Synthesis and antifungal activity of some s-mercaptotriazolobenzothiazolyl amino acid derivatives” (2013)
In brackets after ≈: the same amount, converted by molar mass. Activity calls are given as the source filed them. The calls are words filed in the database; no cut-off is given here.

Assays:
Format in all cases: functional
[1] = test system: Aspergillus flavus; experiment: Antifungal activity against Aspergillus flavus at 300 ppm; settings: for zone of inhibition at 300 ppm: read-out: DIZ
Outline: (§1)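 Agar well diffusion against clinical isolates (A. flavus mold; C. albicans yeast); standardized spore suspension 10⁴ CFU/mL. Compounds dissolved in DMSO as a parent stock, diluted to test levels (100, 300, 500, 1000 ppm).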

[2] = test system: Aspergillus flavus; experiment: Antifungal activity against Aspergillus flavus at 100 ppm
Outline: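 Clinical isolate of A. flavus (mold) tested by agar diffusion, well technique, using a standardized spore suspension of 10⁴ CFU/mL. Compounds were dissolved in dimethylsulphoxide and diluted from a parent stock.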

[3] = test system: Candida albicans; experiment: Antifungal activity against Candida albicans at 500 ppm; settings: for zone of inhibition at 500 ppm: read-out: DIZ; outline: as §1
[4] = test system: Aspergillus flavus; experiment: Antifungal activity against Aspergillus flavus by agar diffusion technique
Outline: (§2)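 Clinical isolates (A. flavus mold; C. albicans yeast), spore suspension standardized at 10⁴ CFU/mL. DMSO stocks diluted to a concentration series. Approximate MIC by agar diffusion (well technique), taken as the concentration giving minimal inhibition around the well.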

[5] = test system: Candida albicans; experiment: Antifungal activity against Candida albicans at 300 ppm; settings: for zone of inhibition at 300 ppm: read-out: DIZ; outline: as §1
[6] = test system: Aspergillus flavus; experiment: Antifungal activity against Aspergillus flavus up to 24 hrs
Outline: (§3)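 MFC in tubes of standardized spore suspension (10⁴ CFU/mL) of clinical isolates, each dosed with compound at increasing concentrations starting from the MIC. Controls: solvent at its highest level, and fluconazole. CFU counted and viability checked at intervals over 0–24 h. MFC is the lowest concentration killing about 99% of viable CFU.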

[7] = test system: Aspergillus flavus; experiment: Antifungal activity against Aspergillus flavus at 500 ppm; settings: for zone of inhibition at 500 ppm: read-out: DIZ; outline: as §1
[8] = test system: Candida albicans; experiment: Antifungal activity against Candida albicans at 100 ppm; settings: for zone of inhibition at 100 ppm: read-out: DIZ; outline: as §1
[9] = test system: Aspergillus flavus; experiment: Antifungal activity against Aspergillus flavus at 1000 ppm; settings: for zone of inhibition at 1000 ppm: read-out: DIZ; outline: as §1
[10] = test system: Candida albicans; experiment: Antifungal activity against Candida albicans at 1000 ppm; settings: read-out: DIZ; outline: as §1
[11] = test system: Candida albicans; experiment: Antifungal activity against Candida albicans up to 24 hrs; outline: as §3
[12] = test system: Candida albicans; experiment: Antifungal activity against Candida albicans by agar diffusion technique; outline: as §2

| SMILES | zone of inhibition at 300 ppm [1] [mm] | diameter of the inhibition zone (DIZ) [2] | zone of inhibition at 500 ppm [3] [mm] | MIC [4] | zone of inhibition at 300 ppm [5] [mm] | MFC [6] | zone of inhibition at 500 ppm [7] [mm] | zone of inhibition at 100 ppm [8] [mm] | zone of inhibition at 1000 ppm [9] [mm] | zone of inhibition at 1000 ppm [10] [mm] | MFC [11] | MIC [12] [µg/mL] | diameter of the inhibition zone (DIZ) [1] | diameter of the inhibition zone (DIZ) [5] | diameter of the inhibition zone (DIZ) [7] | diameter of the inhibition zone (DIZ) [8] | diameter of the inhibition zone (DIZ) [3] | diameter of the inhibition zone (DIZ) [9] | zone of inhibition at 100 ppm ([2]; read-out: DIZ) [mm] | MFC [4] [µg/mL] |
| --- | --- | --- | --- | --- | --- | --- | --- | --- | --- | --- | --- | --- | --- | --- | --- | --- | --- | --- | --- | --- |
| O=C(CCn1nc2sc3ccccc3n2c1=S)N(C(=O)NC1CCCCC1)C1CCCCC1 | < 10 | inactive | > 16 | 300 µg/mL (≈ 618 µM) | 10 | inactive | 10 | < 10 | > 16 | > 16 | 500 µg/mL (≈ 1030 µM) | 100 (≈ 206 µM) | – | – | – | – | – | – | – | – |
| COC(=O)C(NC(=O)CSc1nnc2sc3ccccc3n12)C(C)O (racemic) | – | inactive | < 10 | 1000 µg/mL (≈ 2630 µM) | – | inactive | – | – | 10 | 10 | inactive | 500 (≈ 1310 µM) | inactive | inactive | inactive | inactive | – | – | – | – |
| O=C(O)CSc1nnc2sc3ccccc3n12 | – | inactive | < 10 | 1000 µg/mL (≈ 3770 µM) | < 10 | 500 µg/mL (≈ 1880 µM) | – | – | < 10 | 10 | inactive | 300 (≈ 1130 µM) | inactive | – | inactive | inactive | – | – | – | – |
| O=C(O)CCn1nc2sc3ccccc3n2c1=S | – | inactive | 10 | 500 µg/mL (≈ 1790 µM) | < 10 | inactive | < 10 | – | 10 | > 16 | inactive | 300 (≈ 1070 µM) | inactive | – | – | inactive | – | – | – | – |
| NNC(=O)CCn1nc2sc3ccccc3n2c1=S | – | inactive | – | inactive | – | inactive | – | – | – | < 10 | inactive | 1000 (≈ 3410 µM) | inactive | inactive | inactive | inactive | inactive | inactive | – | – |
| OC(Cn1cncn1)(Cn1cncn1)c1ccc(F)cc1F [FLUCONAZOLE] | 10 | – | > 16 | – | 10 | 300 µg/mL (≈ 980 µM) | > 16 | < 10 | > 16 | > 16 | 300 µg/mL (≈ 980 µM) | 100 (≈ 327 µM) | – | – | – | – | – | – | < 10 | 100 (≈ 327 µM) |
| Sc1nnc2sc3ccccc3n12 | < 10 | inactive | > 16 | 300 µg/mL (≈ 1450 µM) | 10 | 500 µg/mL (≈ 2410 µM) | 10 | < 10 | > 16 | > 16 | 500 µg/mL (≈ 2410 µM) | 100 (≈ 482 µM) | – | – | – | – | – | – | – | – |
| COC(=O)[C@H](CCSC)NC(=O)CSc1nnc2sc3ccccc3n12 | – | inactive | – | inactive | – | inactive | – | – | – | < 10 | inactive | 1000 (≈ 2440 µM) | inactive | inactive | inactive | inactive | inactive | inactive | – | – |
| O=C(O)CCSc1nnc2sc3ccccc3n12 | – | inactive | 10 | 500 µg/mL (≈ 1790 µM) | < 10 | inactive | < 10 | – | 10 | > 16 | inactive | 300 (≈ 1070 µM) | inactive | – | – | inactive | – | – | – | – |
| COC(=O)CCn1nc2sc3ccccc3n2c1=S | – | inactive | < 10 | 1000 µg/mL (≈ 3410 µM) | < 10 | inactive | – | – | < 10 | > 16 | inactive | 300 (≈ 1020 µM) | inactive | – | inactive | inactive | – | – | – | – |
| O=C(CSc1nnc2sc3ccccc3n12)N(C(=O)NC1CCCCC1)C1CCCCC1 | < 10 | inactive | 10 | 300 µg/mL (≈ 636 µM) | < 10 | 500 µg/mL (≈ 1060 µM) | 10 | < 10 | > 16 | > 16 | inactive | 100 (≈ 212 µM) | – | – | – | – | – | – | – | – |
| COC(=O)CCNC(=O)CSc1nnc2sc3ccccc3n12 | – | inactive | – | inactive | – | inactive | – | – | < 10 | < 10 | inactive | 1000 (≈ 2850 µM) | inactive | inactive | inactive | inactive | inactive | – | – | – |
| CCOC(=O)CSc1nnc2sc3ccccc3n12 | – | inactive | < 10 | inactive | – | inactive | – | – | – | 10 | inactive | 500 (≈ 1700 µM) | inactive | inactive | inactive | inactive | – | inactive | – | – |
| NNC(=O)CSc1nnc2sc3ccccc3n12 | – | inactive | 10 | inactive | < 10 | inactive | – | < 10 | – | > 16 | 500 µg/mL (≈ 1790 µM) | 100 (≈ 358 µM) | inactive | – | inactive | – | – | inactive | – | – |
| COC(=O)[C@H](CCSC)NC(=O)CCSc1nnc2sc3ccccc3n12 | – | inactive | < 10 | 1000 µg/mL (≈ 2360 µM) | – | inactive | – | – | < 10 | 10 | inactive | 500 (≈ 1180 µM) | inactive | inactive | inactive | inactive | – | – | – | – |
| O=C(CCSc1nnc2sc3ccccc3n12)N(C(=O)NC1CCCCC1)C1CCCCC1 | – | inactive | 10 | 1000 µg/mL (≈ 2060 µM) | < 10 | inactive | – | – | < 10 | > 16 | inactive | 300 (≈ 618 µM) | inactive | – | inactive | inactive | – | – | – | – |
| COC(=O)CNC(=O)CSc1nnc2sc3ccccc3n12 | – | inactive | < 10 | 1000 µg/mL (≈ 2970 µM) | – | inactive | – | – | < 10 | 10 | inactive | 500 (≈ 1490 µM) | inactive | inactive | inactive | inactive | – | – | – | – |
| COC(=O)[C@H](CC(C)C)NC(=O)CSc1nnc2sc3ccccc3n12 | – | inactive | < 10 | inactive | – | inactive | – | – | – | 10 | inactive | 500 (≈ 1270 µM) | inactive | inactive | inactive | inactive | – | inactive | – | – |
| COC(=O)[C@H](Cc1ccc(O)cc1)NC(=O)CSc1nnc2sc3ccccc3n12 | – | inactive | > 16 | 1000 µg/mL (≈ 2260 µM) | < 10 | inactive | – | < 10 | < 10 | > 16 | inactive | 100 (≈ 226 µM) | inactive | – | inactive | – | – | – | – | – |
